Test [1] relates to Influenza A virus. Briefly: Antiviral activity against influenza A H3N2 virus in MDCK cells. The format is functional, organism-based. A digest of the protocol:
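Confluent MDCK monolayers were infected with influenza A H3N2 (A3 China/15/90) for 2 h at 37 °C. The inoculum was removed and the cells were treated with a range of compound concentrations. CPE was scored once the virus control reached 4+. The concentration giving 50% reduction of virus-induced CPE was found by Reed–Muench interpolation.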

In test [2] the test system is Influenza A virus. The test can be described thus: Cytotoxicity in MDCK cells infected with influenza A H3N2 virus. The format is functional. A digest of the protocol:
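Confluent MDCK monolayers were infected with influenza A H3N2 (A3 China/15/90) for 2 h at 37 °C, then the inoculum was removed and a range of compound concentrations added. Cultures were read when the virus control reached 4+ CPE. The value is the concentration causing microscopically detectable toxicity in the virus-infected cultures.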

The test system of another test is Influenza B virus. Briefly: Inhibitory activity against influenza B virus. The format is functional, organism-based.
Where [3] appears, read: Influenza A virus, H3N2, MDCK, read-out: IC50.

In brackets after ≈: the same amount, converted by molar mass. Activity calls are given as the source filed them. The calls are words filed in the database; no cut-off is given here.

Turning to `COC(=O)c1coc([C@H](C)NC(=O)c2nc(-c3csc([C@@H](NC(=O)c4cccc(F)c4)C(C)C)n3)oc2C)n1`, in the test on Influenza A virus [1] (setting [3]), the IC50 – broadly, the concentration that inhibits the measured activity by half – worked out at 77 µg/mL (≈ 139 µM). In addition, in the test with Influenza A virus [2], half-maximal cytotoxicity (CC50) was put at 577 µg/mL (≈ 1040 µM). In addition, the outcome with Influenza B virus was inactive.

Consider `CCC(=O)N[C@H](c1nc(-c2nc(C(=O)N[C@@H](C)c3nc(C(=O)OC)co3)c(C)o2)cs1)C(C)C`, for which the CC50 (commonly the concentration giving 50% cytotoxicity) in the test on Influenza A virus [2] is 577 µg/mL (≈ 1180 µM). Besides, in the test on Influenza B virus, the result was inactive.

For the molecule `COC(=O)c1coc([C@H](C)NC(=O)c2nc(-c3csc([C@@H](NC(=O)CC4=CCCCC4)C(C)C)n3)oc2C)n1`, the 50% inhibitory concentration (IC50) in the test with Influenza A virus [1] (setting [3]) amounted to 44.5 µg/mL (≈ 80 µM). In the test with Influenza A virus [2], this molecule came in with a CC50 of 577 µg/mL (≈ 1040 µM). Moreover, in the test on Influenza B virus, the outcome was inactive.

With `C=CCCC(=O)N[C@H](c1nc(-c2nc(C(=O)OC)c(C)o2)cs1)C(C)C`, in the test on Influenza A virus [2], the CC50 was 577 µg/mL (≈ 1530 µM). Moreover, the outcome in the test on Influenza B virus was inactive.

Take `COC(=O)c1nc(-c2csc([C@@H](NC(=O)CCC=C(C)C)C(C)C)n2)oc1C`: in the test with Influenza A virus [1] (setting [3]), the IC50 was 37 µg/mL (≈ 91.3 µM). The molecule also yielded a CC50 with Influenza A virus [2] of 577 µg/mL (≈ 1420 µM). Moreover, the result in the test on Influenza B virus was inactive.

Molecule `CCC(=O)N[C@H](c1nc(-c2nc(C(=O)OC)c(C)o2)cs1)C(C)C` showed a CC50 in the test on Influenza A virus [2] of 577 µg/mL (≈ 1640 µM). Moreover, the outcome in the test on Influenza B virus was inactive.

On to `COC(=O)c1nc(-c2csc([C@@H](NC(=O)c3ccccc3OC)C(C)C)n2)oc1C`, for which, in the test on Influenza A virus [1] (setting [3]), the IC50 is 47.7 µg/mL (≈ 111 µM). This molecule registered a CC50 in the test on Influenza A virus [2] of 333 µg/mL (≈ 776 µM). In addition, in the test on Influenza B virus, the outcome was inactive.

Molecule `COC(=O)c1nc(-c2csc([C@@H](NC(=O)CC3=CCCCC3)C(C)C)n2)oc1C` returned a CC50 in the test on Influenza A virus [2] of 231 µg/mL (≈ 554 µM). Besides, in the test on Influenza B virus, the result was inactive.

In the test with Influenza A virus [2], `COC(=O)c1nc(-c2csc([C@@H](NC(=O)C3CCC3)C(C)C)n2)oc1C` registered a CC50 of 500 µg/mL (≈ 1320 µM). Moreover, in the test on Influenza B virus, the result was inactive.

For `Cc1oc2nc1C(=O)N[C@@H](C)c1nc(co1)C(=O)N[C@@H](CC(C)C)C(=O)N1CCC[C@H]1C(=O)N[C@@H](C(C)C)c1nc-2cs1` [LEUCAMIDE A], the IC50 entry in the test with Influenza A virus [1] (mdck) was “Not Active”. For the same molecule, the CC50 result in the test on Influenza A virus [2] was “inactive”.

In turn, `COC(=O)c1coc([C@H](C)NC(=O)c2nc(-c3csc([C@@H](NC(=O)C4CCCCC4)C(C)C)n3)oc2C)n1` gave a CC50 in the test with Influenza A virus [2] of 144 µg/mL (≈ 266 µM). Moreover, the outcome in the test with Influenza B virus was inactive.

In the case of `COC(=O)c1nc(-c2csc([C@@H](NC(=O)CC=C(C)C)C(C)C)n2)oc1C`, the IC50 in the test with Influenza A virus [1] (setting [3]) came out at 192 µg/mL (≈ 492 µM). The molecule also registered a CC50 with Influenza A virus [2] of more than 1000 µg/mL. For the same molecule, the outcome in the test with Influenza B virus was inactive.

With `NC(=O)c1ncn([C@@H]2O[C@H](CO)[C@@H](O)[C@H]2O)n1` [RIBAVIRIN], the IC50 in the test on Influenza A virus [1] (setting [3]) worked out at 3.73 µg/mL (≈ 15.3 µM).

Regarding `COC(=O)c1nc(-c2csc([C@@H](NC(=O)C3CCCCC3)C(C)C)n2)oc1C`, the IC50 with Influenza A virus [1] (setting [3]) was 43.6 µg/mL (≈ 107 µM). The CC50 in the test with Influenza A virus [2] turned out to be 144 µg/mL (≈ 356 µM). Further, in the test with Influenza B virus, the result was inactive.

For the molecule `COC(=O)c1nc(-c2csc([C@@H](NC(=O)CC3=CCCC3)C(C)C)n2)oc1C`, in the test with Influenza A virus [2], the CC50 came out at 333 µg/mL (≈ 826 µM). In the test on Influenza B virus, the result was inactive.

Regarding `C/C=C(\C)C(=O)N[C@H](c1nc(-c2nc(C(=O)OC)c(C)o2)cs1)C(C)C`, in the test on Influenza A virus [1] (setting [3]), the IC50 came out at 37 µg/mL (≈ 98.1 µM). The same molecule came in with a CC50 in the test on Influenza A virus [2] of 231 µg/mL (≈ 612 µM). In addition, in the test on Influenza B virus, the result was inactive.

`COC(=O)c1coc([C@H](C)NC(=O)c2nc(-c3csc([C@@H](NC(=O)CC=C(C)C)C(C)C)n3)oc2C)n1` returned a CC50 in the test with Influenza A virus [2] of 577 µg/mL (≈ 1090 µM). Besides, in the test on Influenza B virus, the result was inactive.

Take `COC(=O)c1nc(-c2csc([C@@H](NC(=O)C(C)(C)C)C(C)C)n2)oc1C`: the CC50 with Influenza A virus [2] worked out at 577 µg/mL (≈ 1520 µM). Besides, the outcome in the test on Influenza B virus was inactive.

`Cc1oc(-c2csc([C@@H](NC(=O)CC3=CCCC3)C(C)C)n2)nc1C(=O)O`: the IC50 with Influenza A virus [1] (setting [3]) was determined as 29 µg/mL (≈ 74.5 µM). The CC50 in the test with Influenza A virus [2] stood at 481 µg/mL (≈ 1230 µM). Also, the result in the test with Influenza B virus was inactive.

Turning to `COC(=O)c1nc(-c2csc([C@@H](NC(=O)c3cccc(F)c3)C(C)C)n2)oc1C`, the IC50 in the test on Influenza A virus [1] (setting [3]) is more than 86.2 µg/mL. The same molecule showed a CC50 in the test on Influenza A virus [2] of more than 1000 µg/mL. The outcome in the test with Influenza B virus was inactive.

As to `COC(=O)c1nc(-c2csc([C@@H](N)C(C)C)n2)oc1C`, the IC50 in the test on Influenza A virus [1] (setting [3]) came out at 259 µg/mL (≈ 876 µM). The same molecule registered a CC50 in the test on Influenza A virus [2] of 577 µg/mL (≈ 1950 µM). In addition, the outcome in the test with Influenza B virus was inactive.

As to `COc1ccccc1C(=O)N[C@H](c1nc(-c2nc(C(=O)O)c(C)o2)cs1)C(C)C`, the IC50 with Influenza A virus [1] (setting [3]) was determined as 29 µg/mL (≈ 69.8 µM). Moreover, the half-maximal cytotoxic concentration (CC50) with Influenza A virus [2] turned out to be 333 µg/mL (≈ 802 µM). In addition, in the test with Influenza B virus, the outcome was inactive.

The values are drawn from ChEMBL document CHEMBL1141874, “Synthesis and biological evaluation of novel bisheterocycle-containing compounds as potential anti-influenza virus agents” (Bioorg Med Chem Lett, 2005).
